Assay results as given in paper PMC2939729 (Cancer cell, 2010).

How the values were obtained:
[1] = system: xenografted human (HeLa) or syngeneic mouse (LL/2) tumors; assay: In vivo tumorigenesis experiments; design: species or system mice
How it was run: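 Tumour cells in DMEM were injected s.c. into the right flank of 6-week-old mice: HeLa at 5 × 10^5 into Nod/Scid mice, or LL/2 at 1 × 10^6 into C57Bl/6 mice. Groups of 6 received 50 mg/kg i.p. twice daily, starting day 1, 7 or 14 (HeLa, to day 28) or day 1, 7 or 10 (LL/2, to day 17). Controls received carrier solution. Tumours were measured by caliper every 2–3 days, volume = L × W² × 0.52. BrdU was detected in tumour sections with anti-BrdU antibody, DAPI counterstain (6 mice, 9 slices). Student's t test was used.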

[2] = system: basic fibroblast growth factor (bFGF) induced angiogenesis; assay: bFGF-induced angiogenesis in Matrigel plugs; format: in vivo; settings: mice, Matrigel with 400 ng/mL bFGF, treated for 6 days
How it was run: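 Mice were implanted with Matrigel containing 400 ng/mL bFGF and treated with test compound or vehicle for 6 days, starting the next day. Plugs were harvested, sectioned and stained with Masson's trichrome (6 mice, 9 slices), and plug hemoglobin content was measured. Student's t test was used.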

[3] = Tolerability experiments in mice, 14 days
[4] = mouse, in vivo, ip, 50 mg/kg
TNK1 = biological target: T1, TNK1 (Homo sapiens, UniProt Q13470); assay: Inhibitory effect on TNK1 in vitro and in vivo
T1 sequence (Q13470 1-666): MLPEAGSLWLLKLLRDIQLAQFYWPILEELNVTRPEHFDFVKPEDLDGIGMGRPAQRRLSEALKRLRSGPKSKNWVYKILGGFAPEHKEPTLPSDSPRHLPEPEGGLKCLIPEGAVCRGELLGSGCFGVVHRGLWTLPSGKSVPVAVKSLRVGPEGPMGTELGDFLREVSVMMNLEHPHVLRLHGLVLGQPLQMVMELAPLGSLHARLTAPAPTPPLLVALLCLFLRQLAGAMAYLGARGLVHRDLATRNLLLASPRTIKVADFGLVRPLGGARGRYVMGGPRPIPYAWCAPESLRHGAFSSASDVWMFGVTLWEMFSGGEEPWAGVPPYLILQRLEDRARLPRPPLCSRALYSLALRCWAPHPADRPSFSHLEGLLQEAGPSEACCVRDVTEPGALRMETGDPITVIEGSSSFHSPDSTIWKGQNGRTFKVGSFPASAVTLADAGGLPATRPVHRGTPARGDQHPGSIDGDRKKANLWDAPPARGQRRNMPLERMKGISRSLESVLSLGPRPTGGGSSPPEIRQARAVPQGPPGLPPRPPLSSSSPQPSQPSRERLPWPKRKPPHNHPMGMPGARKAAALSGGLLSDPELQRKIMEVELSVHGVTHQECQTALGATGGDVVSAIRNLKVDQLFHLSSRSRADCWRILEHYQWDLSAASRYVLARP

HeLa cells = assay: HeLa cell proliferation, MTT assay; format: cell-based, human; settings: 5 μM, 48 hr, compared with Ad-BMK1(AEF)
[5] = Pharmacokinetics in Sprague-Dawley rats; format: in vivo; settings: single oral dose of 2 mg/kg
PLK4 = biological target: T2, PLK4 (Homo sapiens, UniProt O00444); assay: Inhibitory effect on PLK4 in vitro and in vivo
T2 sequence (O00444 1-970): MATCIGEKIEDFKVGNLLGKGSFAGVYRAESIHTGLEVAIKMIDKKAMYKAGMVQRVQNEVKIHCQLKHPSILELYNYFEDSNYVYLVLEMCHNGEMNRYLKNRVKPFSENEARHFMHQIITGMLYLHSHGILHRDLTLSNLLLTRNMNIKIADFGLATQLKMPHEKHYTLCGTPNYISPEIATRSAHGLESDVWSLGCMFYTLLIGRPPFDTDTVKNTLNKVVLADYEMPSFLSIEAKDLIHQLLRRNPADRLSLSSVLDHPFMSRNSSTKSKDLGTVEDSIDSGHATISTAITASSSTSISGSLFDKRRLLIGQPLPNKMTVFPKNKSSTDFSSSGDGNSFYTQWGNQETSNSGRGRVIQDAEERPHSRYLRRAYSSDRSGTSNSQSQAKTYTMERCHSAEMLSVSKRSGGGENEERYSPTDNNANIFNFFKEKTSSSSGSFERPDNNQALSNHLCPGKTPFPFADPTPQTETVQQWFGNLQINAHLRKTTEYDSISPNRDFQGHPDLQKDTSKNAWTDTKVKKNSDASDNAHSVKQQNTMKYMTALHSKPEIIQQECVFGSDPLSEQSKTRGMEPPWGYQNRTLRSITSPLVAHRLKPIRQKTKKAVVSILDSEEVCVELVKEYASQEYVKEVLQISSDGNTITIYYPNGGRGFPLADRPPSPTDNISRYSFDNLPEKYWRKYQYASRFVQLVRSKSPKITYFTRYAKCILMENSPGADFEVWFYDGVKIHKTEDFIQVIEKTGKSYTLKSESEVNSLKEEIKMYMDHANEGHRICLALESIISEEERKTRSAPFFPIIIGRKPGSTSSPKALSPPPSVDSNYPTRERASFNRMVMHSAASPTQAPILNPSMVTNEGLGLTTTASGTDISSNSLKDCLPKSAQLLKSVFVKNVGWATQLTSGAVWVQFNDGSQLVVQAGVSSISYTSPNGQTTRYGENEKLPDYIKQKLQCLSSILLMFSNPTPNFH

BMK1 [6] = biological target: T3, BMK1 (Homo sapiens, UniProt Q13164); assay: A549 xenograft: BMK1 activation and p21 in tumor homogenates; format: in vivo; settings: Nod/Scid mice, 50 mg/kg twice a day, 2 days
Target sequence in this assay (Q13164 whole entry): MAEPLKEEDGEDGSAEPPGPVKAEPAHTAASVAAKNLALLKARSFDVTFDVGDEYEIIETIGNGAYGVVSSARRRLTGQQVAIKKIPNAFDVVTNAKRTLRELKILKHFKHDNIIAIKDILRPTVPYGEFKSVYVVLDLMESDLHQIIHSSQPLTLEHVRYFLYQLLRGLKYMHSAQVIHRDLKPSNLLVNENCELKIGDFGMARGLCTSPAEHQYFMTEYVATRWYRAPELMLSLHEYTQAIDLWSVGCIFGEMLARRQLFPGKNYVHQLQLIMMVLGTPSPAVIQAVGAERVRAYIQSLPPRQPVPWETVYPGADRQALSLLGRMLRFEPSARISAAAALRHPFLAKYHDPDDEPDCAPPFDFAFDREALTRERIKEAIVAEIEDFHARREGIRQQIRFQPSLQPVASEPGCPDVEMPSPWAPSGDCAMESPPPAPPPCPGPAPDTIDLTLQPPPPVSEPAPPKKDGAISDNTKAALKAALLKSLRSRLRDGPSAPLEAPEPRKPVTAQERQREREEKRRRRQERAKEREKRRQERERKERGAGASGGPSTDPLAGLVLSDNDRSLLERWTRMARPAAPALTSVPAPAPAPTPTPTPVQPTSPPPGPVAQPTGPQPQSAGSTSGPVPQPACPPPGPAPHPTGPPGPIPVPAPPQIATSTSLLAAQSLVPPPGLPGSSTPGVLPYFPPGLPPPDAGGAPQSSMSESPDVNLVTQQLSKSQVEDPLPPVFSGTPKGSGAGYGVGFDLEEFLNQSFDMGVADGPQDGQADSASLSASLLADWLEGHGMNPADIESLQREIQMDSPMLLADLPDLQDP

BMK1 [7] = biological target: T3, BMK1; assay: in vitro ATP-site competition binding assay, panel of 402 kinases; settings: 10 μM inhibitor
Target sequence in this assay (Q13164 whole entry, species assumed): as the sequence (Q13164 whole entry) above

CCOc1cc(N2CCC(O)CC2)ccc1Nc1ncc2c(n1)N(C)c1ccccc1C(=O)N2C [XMD8-92]
incorporation of BrdU during tumor cell division ([1]; HeLa or LL/2 tumor sections, immuno-staining): effectively inhibited
inhibition of tumor growth ([1]; mice, 50 mg/kg twice a day intraperitoneally): 95%
side effects to the animals ([1]; tumor-bearing mice, 50 mg/kg twice a day intraperitoneally): without obvious side effects
bFGF induced angiogenesis in Matrigel plugs [2]: significantly inhibits
vasculature instability ([3]; XMD8-92-treated mice): No vasculature instability
plasma concentrations of drug ([3]; mice, IP dosing of 50 mg/kg, maintained throughout the 14 days): approximately 10 μM
tolerability [4]: well tolerated
inhibitory effect on TNK1 (TNK1): no significant inhibitory effect
extent of inhibition of proliferation (HeLa cells): indistinguishable from that by dominant negative BMK1
maximal plasma concentrations [5]: approximately 500 nM
time of maximal plasma concentrations [5]: ≤ 30 min
plasma concentration remaining 8 hr post dose ([5]; 8 hr): 34 nM
inhibitory effect on PLK4 (PLK4): no significant inhibitory effect
BMK1 activation in tumors (BMK1 [6]): effectively inhibit
p21 expression in tumors (BMK1 [6]): induce
displacement by XMD8-92 (BMK1 [7]): greater than 90%
